Experimental data reported in ChEMBL document CHEMBL4622957, “Green asymmetric synthesis of epoxypeptidomimetics and evaluation as human cathepsin K inhibitors” (Bioorg Med Chem, 2020).
Active and inactive are the calls of the source. The rule behind the calls is not given here.

Key:
Procathepsin L [1] = biological target: T1, Procathepsin L (Homo sapiens, UniProt P07711); assay: Inhibition of cathepsin L (unknown origin) at 25 uM using fluorogenic Z-FR-MCA as substrate preincubated for 5 mins followed by substrate addition by spectrofluorimetric assay relative to control
Target sequence in this assay (P07711 114-333 limits assumed): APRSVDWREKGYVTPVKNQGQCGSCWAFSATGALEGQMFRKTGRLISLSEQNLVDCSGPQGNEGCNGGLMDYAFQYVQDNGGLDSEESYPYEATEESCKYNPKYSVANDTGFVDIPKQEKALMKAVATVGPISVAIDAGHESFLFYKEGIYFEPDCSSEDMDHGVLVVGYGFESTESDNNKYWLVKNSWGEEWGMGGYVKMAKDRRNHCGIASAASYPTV

Cathepsin K [2] = biological target: T2, Cathepsin K (Homo sapiens, UniProt P43235); assay: Inhibition of recombinant human cathepsin K using Z-Phe-Arg-MCA as fluorogenic substrate preincubated for 5 mins followed by substrate addition and measured after 5 mins by fluorimetric analysis
T2 sequence (P43235 whole entry): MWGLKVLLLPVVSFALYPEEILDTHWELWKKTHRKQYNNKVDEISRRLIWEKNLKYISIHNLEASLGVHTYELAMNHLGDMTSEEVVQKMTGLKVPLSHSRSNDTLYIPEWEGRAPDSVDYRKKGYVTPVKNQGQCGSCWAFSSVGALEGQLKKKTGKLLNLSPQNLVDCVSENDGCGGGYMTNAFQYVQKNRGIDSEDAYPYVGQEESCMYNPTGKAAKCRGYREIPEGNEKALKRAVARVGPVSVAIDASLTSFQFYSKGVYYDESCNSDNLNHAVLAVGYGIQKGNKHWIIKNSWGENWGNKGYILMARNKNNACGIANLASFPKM
In short: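 Recombinant human CatK, expressed in Pichia pastoris and active-site titrated with E-64, was used at 2 nM in 0.1 M sodium acetate pH 5.5 with 2.5 mM DTT and 2.5 mM EDTA at room temperature. Enzyme and inhibitor were preincubated 5 min, then 10 μM Z-Phe-Arg-MCA was added. Fluorescence (ex 380/em 460 nm) was read for 5 min. Triplicates; % inhibition from initial rates; IC50 from ≥7 inhibitor concentrations.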

[3] = biological target: T3, Cathepsin K (Homo sapiens) (UniProt P43235); assay: Mixed type inhibition of recombinant human cathepsin K by Michaelis-Menten plot analysis
T3 sequence (whole entry): T2 sequence (P43235 whole entry)

Cathepsin K [4] = biological target: T2, Cathepsin K; assay: Binding affinity to recombinant human cathepsin K
Procathepsin L [5] = biological target: T1, Procathepsin L; assay: Inhibition of cathepsin L (unknown origin) using fluorogenic Z-FR-MCA as substrate preincubated for 5 mins followed by substrate addition by spectrofluorimetric assay
Target sequence in this assay (P07711 whole entry): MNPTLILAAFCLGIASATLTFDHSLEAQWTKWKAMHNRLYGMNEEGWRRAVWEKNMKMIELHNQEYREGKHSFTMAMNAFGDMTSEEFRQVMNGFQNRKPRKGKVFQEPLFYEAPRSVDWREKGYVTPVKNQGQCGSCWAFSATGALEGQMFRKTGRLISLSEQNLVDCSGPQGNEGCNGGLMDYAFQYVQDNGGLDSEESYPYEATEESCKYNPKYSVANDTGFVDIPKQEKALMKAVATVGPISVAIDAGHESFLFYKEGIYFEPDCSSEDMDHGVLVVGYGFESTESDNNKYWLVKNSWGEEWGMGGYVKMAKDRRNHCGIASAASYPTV

SMILES: CCCCCCC[C@H]1O[C@@H]1C(OC(=O)C1CCCCC1)C(=O)NC(C)(C)C (stereo partly drawn)
- inhibition (Procathepsin L [1]): 0%
- IC50 (Cathepsin K [2]): 7.6 µM

SMILES: CCCCCCC[C@H]1O[C@@H]1C(OC(=O)c1ccc(I)cc1)C(=O)NCCCC (stereo partly drawn)
- inhibition [3]: Active
- IC50 (Cathepsin K [2]): 3.35 µM
- Ki (Cathepsin K [4]): 5.45 µM

SMILES: CCCCCCC[C@H]1O[C@@H]1C(OC(=O)CCCCCBr)C(=O)NC(C)(C)C (stereo partly drawn)
- inhibition (Procathepsin L [1]): 0%
- IC50 (Cathepsin K [2]): 3.81 µM

SMILES: CCCCNC(=O)C([C@H]1O[C@@H]1c1ccccc1Br)N(Cc1ccccc1)C(=O)c1ccccc1 (stereo partly drawn)
- IC50 (Procathepsin L [5]): > 50 µM

SMILES: CCCCNC(=O)C([C@H]1O[C@@H]1CC)N(Cc1ccccc1)C(=O)c1ccccc1 (stereo partly drawn)
- inhibition (Procathepsin L [1]): 0%

SMILES: CCCCNC(=O)C([C@H]1O[C@@H]1c1ccccc1[N+](=O)[O-])N(Cc1ccccc1)C(=O)c1ccccc1 (stereo partly drawn)
- IC50 (Procathepsin L [5]): > 50 µM

SMILES: CCCCCCC[C@H]1O[C@@H]1C(OC(=O)c1ccc(I)cc1)C(=O)NC1CCCCC1 (stereo partly drawn)
- IC50 (Procathepsin L [5]): 5.36 µM

SMILES: CCCCNC(=O)C([C@H]1O[C@@H]1c1ccccc1)N(Cc1ccccc1)C(=O)c1ccccc1 (stereo partly drawn)
- inhibition (Procathepsin L [1]): 0%
- IC50 (Cathepsin K [2]): 18.5 µM

SMILES: CCCCNC(=O)C([C@H]1O[C@@H]1c1ccccc1)N(C(=O)c1ccc(I)cc1)C(C)(C)C (stereo partly drawn)
- inhibition [3]: Active
- inhibition (Procathepsin L [1]): 30%
- IC50 (Cathepsin K [2]): 6.44 µM
- Ki (Cathepsin K [4]): 9.57 µM

SMILES: CCCCCCC[C@H]1O[C@@H]1C(OC(=O)c1ccc(I)cc1)C(=O)NC(C)(C)C (stereo partly drawn)
- IC50 (Cathepsin K [2]): 2.21 µM
